Results taken from ChEMBL document CHEMBL1135826, “Antimicrobial peptides: synthesis and antibacterial activity of linear and cyclic drosocin and apidaecin 1b analogues” (2002).
≈ marks a conversion by molar mass, not a printed value. Where a SMILES comes first, the peptide text is derived from it. The star is where a group is joined. X2 = CC(=O)N[C@@H]1[C@@H](O)[C@H](O)[C@@H](CO)O[C@@H]1*

Experiments:
[1] = tested on: Staphylococcus aureus; experiment: Minimum inhibitory concentration (lowest peptide concentration) required to prevent visible bacterial growth after 18 hr of incubation at 37 C in Mueller-Hinton broth against Staphylococcus aureus G; assay type: functional
How it was run: (§1)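 Broth microdilution susceptibility test per NCCLS guidelines, in Mueller–Hinton broth with about 1.5–2.0 × 10^5 CFU/mL inoculum. Plates were incubated 18 h at 37 °C. MIC was taken as the lowest peptide concentration with no visible growth. Strains were ATCC strains or clinical isolates; E. coli O18:K1:H7 Bort is an encapsulated isolate from neonatal spinal fluid, and the S. aureus isolate is MRSA.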

[2] = tested on: Escherichia coli; experiment: Minimum inhibitory concentration (lowest peptide concentration) required to prevent visible bacterial growth after 18 hr of incubation at 37 C in Mueller-Hinton broth against Escherichia coli D22; assay type: functional; how it was run: as §1
[3] = tested on: Salmonella enteritidis; experiment: Minimum inhibitory concentration (lowest peptide concentration) required to prevent visible bacterial growth after 18 h of incubation at 37 C in Mueller-Hinton broth against […]; assay type: functional, Salmonella enterica subsp. enterica serovar Enteritidis; details: Salmonella enterica; how it was run: as §1
[4] = tested on: Escherichia coli; experiment: Minimum inhibitory concentration (lowest peptide concentration) required to prevent visible bacterial growth after 18 hr of incubation at 37 C in Mueller-Hinton broth against Escherichia coli D21; assay type: functional; how it was run: as §1
[5] = tested on: Pseudomonas aeruginosa; experiment: Minimum inhibitory concentration (lowest peptide concentration) required to prevent visible bacterial growth after 18 hr of incubation at 37 C in Mueller-Hinton broth against Pseudomonas aeruginosa ATCC 27853; assay type: functional; details: ATCC 27853, 18 h; how it was run: as §1
[6] = tested on: Klebsiella pneumoniae; experiment: Minimum inhibitory concentration (lowest peptide concentration) required to prevent visible bacterial growth after 18 hr of incubation at 37 C in Mueller-Hinton broth against Klebsiella pneumoniae 79; assay type: functional; how it was run: as §1
[7] = tested on: Klebsiella pneumoniae; experiment: Minimum inhibitory concentration (lowest peptide concentration) required to prevent visible bacterial growth after 18 hr of incubation at 37 C in Mueller-Hinton broth against Klebsiella pneumoniae 22; assay type: functional; how it was run: as §1
[8] = tested on: Escherichia coli; experiment: Minimum inhibitory concentration (lowest peptide concentration) required to prevent visible bacterial growth after 18 hr of incubation at 37 C in Mueller-Hinton broth against Escherichia coli ATCC 25922; assay type: functional; details: ATCC 25922, 18 h; how it was run: as §1
[9] = tested on: Salmonella typhimurium; experiment: Minimum inhibitory concentration (lowest peptide concentration) required to prevent visible bacterial growth after 18 hr of incubation at 37 C in Mueller-Hinton broth against Salmonella Typhimurium ATCC 14028; assay type: functional, Salmonella enterica subsp. enterica serovar Typhimurium; details: Salmonella enterica; how it was run: as §1
[10] = tested on: Staphylococcus epidermidis; experiment: Minimum inhibitory concentration (lowest peptide concentration) required to prevent visible bacterial growth after 18 hr of incubation at 37 C in Mueller-Hinton broth against Staphylococcus epidermidis 4; assay type: functional; how it was run: as §1
[11] = tested on: Acinetobacter baumannii; experiment: Minimum inhibitory concentration (lowest peptide concentration) required to prevent visible bacterial growth after 18 hr of incubation at 37 C in Mueller-Hinton broth against Acinetobacter baumannii 118A; assay type: functional; how it was run: as §1
[12] = tested on: Salmonella enteritidis; experiment: Minimum inhibitory concentration (lowest peptide concentration) required to prevent visible bacterial growth after 18 hr of incubation at 37 C in Mueller-Hinton broth against Salmonella enteritidis D5; details: Salmonella enterica
[13] = tested on: Escherichia coli; experiment: Minimum inhibitory concentration (lowest peptide concentration) required to prevent visible bacterial growth after 18 hr of incubation at 37 C in Mueller-Hinton broth against Escherichia coli O18:K1:H7; assay type: functional; how it was run: as §1
[14] = tested on: Escherichia coli; experiment: Minimum inhibitory concentration (lowest peptide concentration) required to prevent visible bacterial growth after 18 hr of incubation at 37 C in Mueller-Hinton broth against Escherichia coli ML-35; assay type: functional; how it was run: as §1

SMILES: CC[C@H](C)[C@H](NC(=O)[C@H](Cc1ccc(O)cc1)NC(=O)[C@@H](NC(=O)[C@@H]1CCCN1C(=O)[C@H](CCCN=C(N)N)NC(=O)[C@H](CC(N)=O)NC(=O)[C@H](CC(N)=O)NC(=O)CN)C(C)C)C(=O)N1CCC[C@H]1C(=O)N[C@@H](CCC(N)=O)C(=O)N1CCC[C@H]1C(=O)N[C@@H](CCCN=C(N)N)C(=O)N1CCC[C@H]1C(=O)N[C@H](C(=O)N1CCC[C@H]1C(=O)N[C@@H](Cc1c[nH]cn1)C(=O)N1CCC[C@H]1C(=O)N[C@@H](CCCN=C(N)N)C(=O)N[C@@H](CC(C)C)C(=O)O)[C@@H](C)O[C@H]1O[C@H](CO)[C@@H](O)[C@H](O)[C@H]1NC(C)=O (H-GNNRPVYIPQPRPT(X2)PHPRL-OH)
- MIC [1]: > 64 µM
- MIC [2]: 32 µM (≈ 77.2 µg/mL)
- MIC [3]: > 64 µM
- MIC [4]: > 64 µM
- MIC [5]: > 128 µM
- MIC [6]: > 128 µM
- MIC [7]: > 128 µM
- MIC [8]: 32 µM (≈ 77.2 µg/mL)
- MIC [9]: 64 µM (≈ 154 µg/mL)
- MIC [10]: > 64 µM
- MIC [11]: > 128 µM
- MIC [12]: 64 µM (≈ 154 µg/mL)
- MIC [13]: 64 µM (≈ 154 µg/mL)
- MIC [14]: 32 µM (≈ 77.2 µg/mL)

SMILES: CC[C@H](C)[C@H](NC(=O)[C@@H]1CCCN1C(=O)[C@H](CCCN=C(N)N)NC(=O)[C@@H]1CCCN1C(=O)[C@H](Cc1c[nH]cn1)NC(=O)[C@@H]1CSSC[C@H](NC(=O)[C@H](Cc2ccc(O)cc2)NC(=O)[C@@H]2CCCN2C(=O)[C@H](CCCN=C(N)N)NC(=O)[C@@H]2CCCN2C(=O)[C@H](CCCCN)NC(=O)CN)C(=O)N2CCC[C@H]2C(=O)N[C@@H](CCCN=C(N)N)C(=O)N2CCC[C@H]2C(=O)N[C@@H]([C@@H](C)O)C(=O)N1)C(=O)N[C@@H](CCCN=C(N)N)C(=O)N[C@H](C(=O)O)C(C)C (HELM PEPTIDE1{G.K.P.R.P.Y.C.P.R.P.T.C.H.P.R.P.I.R.V}$PEPTIDE1,PEPTIDE1,7:R3-12:R3$$$V2.0)
- MIC [1]: > 64 µM
- MIC [2]: > 64 µM
- MIC [3]: > 64 µM
- MIC [4]: > 64 µM
- MIC [5]: > 64 µM
- MIC [6]: > 64 µM
- MIC [7]: > 64 µM
- MIC [8]: > 64 µM
- MIC [9]: > 64 µM
- MIC [10]: > 64 µM
- MIC [11]: > 64 µM
- MIC [12]: > 64 µM
- MIC [13]: > 64 µM
- MIC [14]: > 64 µM

SMILES: CC[C@H](C)[C@@H]1NC(=O)[C@@H]2CCCN2C(=O)[C@H](CCCNC(=N)N)NC(=O)[C@@H]2CCCN2C(=O)[C@H](Cc2cnc[nH]2)NC(=O)[C@H](CO)NC(=O)[C@H]([C@@H](C)O)NC(=O)[C@@H]2CCCN2C(=O)[C@H](CCCNC(=N)N)NC(=O)[C@@H]2CCCN2C(=O)[C@H](CO)NC(=O)[C@H](Cc2ccc(O)cc2)NC(=O)[C@@H]2CCCN2C(=O)[C@H](CCCNC(=N)N)NC(=O)[C@@H]2CCCN2C(=O)[C@H](CCCCN)NC(=O)CNC(=O)[C@H](C(C)C)NC(=O)[C@H](CCCNC(=N)N)NC(=O)[C@H]([C@@H](C)CC)NC(=O)[C@@H]2CCCN2C(=O)[C@H](CCCNC(=N)N)NC(=O)[C@@H]2CCCN2C(=O)[C@H](Cc2cnc[nH]2)NC(=O)[C@H](CO)NC(=O)[C@H]([C@@H](C)O)NC(=O)[C@@H]2CCCN2C(=O)[C@H](CCCNC(=N)N)NC(=O)[C@@H]2CCCN2C(=O)[C@H](CO)NC(=O)[C@H](Cc2ccc(O)cc2)NC(=O)[C@@H]2CCCN2C(=O)[C@H](CCCNC(=N)N)NC(=O)[C@@H]2CCCN2C(=O)[C@H](CCCCN)NC(=O)CNC(=O)[C@H](C(C)C)NC(=O)[C@H](CCCNC(=N)N)NC1=O (HELM PEPTIDE1{G.K.P.R.P.Y.S.P.R.P.T.S.H.P.R.P.I.R.V.G.K.P.R.P.Y.S.P.R.P.T.S.H.P.R.P.I.R.V}$PEPTIDE1,PEPTIDE1,1:R1-38:R2$$$V2.0)
- MIC [1]: > 64 µM
- MIC [2]: > 64 µM
- MIC [3]: > 64 µM
- MIC [4]: > 64 µM
- MIC [5]: > 64 µM
- MIC [6]: > 64 µM
- MIC [7]: > 64 µM
- MIC [8]: > 64 µM
- MIC [9]: > 64 µM
- MIC [10]: > 64 µM
- MIC [11]: > 64 µM
- MIC [12]: > 64 µM
- MIC [13]: > 64 µM
- MIC [14]: > 64 µM

SMILES: CC[C@H](C)[C@@H]1NC(=O)[C@@H]2CCCN2C(=O)[C@H](CCCN=C(N)N)NC(=O)[C@@H]2CCCN2C(=O)[C@H](Cc2c[nH]cn2)NC(=O)[C@H](CO)NC(=O)[C@H]([C@@H](C)O)NC(=O)[C@@H]2CCCN2C(=O)[C@H](CCCN=C(N)N)NC(=O)[C@@H]2CCCN2C(=O)[C@H](CO)NC(=O)[C@H](Cc2ccc(O)cc2)NC(=O)[C@@H]2CCCN2C(=O)[C@H](CCCN=C(N)N)NC(=O)[C@@H]2CCCN2C(=O)[C@H](CCCCN)NC(=O)CNC(=O)[C@H](C(C)C)NC(=O)[C@H](CCCN=C(N)N)NC1=O (HELM PEPTIDE1{G.K.P.R.P.Y.S.P.R.P.T.S.H.P.R.P.I.R.V}$PEPTIDE1,PEPTIDE1,1:R1-19:R2$$$V2.0)
- MIC [1]: > 64 µM
- MIC [2]: 64 µM (≈ 140 µg/mL)
- MIC [3]: > 128 µM
- MIC [4]: > 64 µM
- MIC [5]: > 128 µM
- MIC [6]: > 128 µM
- MIC [7]: > 128 µM
- MIC [8]: > 128 µM
- MIC [9]: > 128 µM
- MIC [10]: > 64 µM
- MIC [11]: > 64 µM
- MIC [12]: > 128 µM
- MIC [13]: > 128 µM
- MIC [14]: > 128 µM
